Experimental findings from ChEMBL document CHEMBL1147433, “Design of small molecule ketoamide-based inhibitors of cathepsin K” (Bioorg Med Chem Lett, 2004) are described below.

Data set [1] deals with T1, Cathepsin K (Homo sapiens, UniProt P43235).
T1 sequence (P43235 whole entry): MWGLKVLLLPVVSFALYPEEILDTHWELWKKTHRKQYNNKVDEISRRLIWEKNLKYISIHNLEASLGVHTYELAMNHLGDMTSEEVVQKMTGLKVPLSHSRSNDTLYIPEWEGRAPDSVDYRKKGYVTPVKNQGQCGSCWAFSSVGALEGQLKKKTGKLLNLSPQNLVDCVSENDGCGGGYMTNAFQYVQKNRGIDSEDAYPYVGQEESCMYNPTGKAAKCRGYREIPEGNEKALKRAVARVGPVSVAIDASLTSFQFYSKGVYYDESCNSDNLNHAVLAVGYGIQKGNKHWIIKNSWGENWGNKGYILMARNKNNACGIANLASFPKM
The data set can be described thus: Inhibitory activity against human cathepsin K. The essentials: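 Recombinant human cathepsin K activity was measured by fluorescence with Cbz-Phe-Arg-AMC as the substrate, in 100 mM NaOAc, 10 mM DTT and 120 mM NaCl at pH 5.5. IC50 values are the mean of two or three inhibition assays. Individual data points within each experiment fell within a 3-fold range of each other.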

The nature of data set [2]: Half-life in rat. The class given is ADME, organism-based. As to conditions: in vivo.
Data set [3] can be described thus: PAPP (membrane permeability) in dog kidney cell monolayer assay. It counts as ADME, Canis lupus familiaris. As to conditions: read-out: Activity.
Data set [4] concerns the target T2, Cathepsin K (Rattus norvegicus, UniProt O35186).
T2 sequence (O35186 whole entry): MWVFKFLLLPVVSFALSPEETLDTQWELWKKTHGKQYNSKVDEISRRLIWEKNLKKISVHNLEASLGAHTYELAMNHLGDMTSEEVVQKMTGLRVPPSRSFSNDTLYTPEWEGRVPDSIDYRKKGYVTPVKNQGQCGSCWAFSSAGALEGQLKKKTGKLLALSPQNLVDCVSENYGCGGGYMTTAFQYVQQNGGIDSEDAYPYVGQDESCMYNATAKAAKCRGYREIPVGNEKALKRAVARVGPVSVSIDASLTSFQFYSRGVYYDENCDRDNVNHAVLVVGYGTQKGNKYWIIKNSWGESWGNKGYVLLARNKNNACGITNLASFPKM
The data set can be described thus: Inhibitory activity against rat cathepsin K.

The nature of data set [5]: Vss in rat. It counts as ADME, organism-based. As to conditions: in vivo, read-out: Vss.
Data set [6] in a line: Oral bioavailability in rat. It counts as ADME, organism-based. As to conditions: in vivo.
Data set [7] is described as follows: Clearance in rat. The class given is ADME, organism-based. As to conditions: in vivo, read-out: Clearance (C1).

A word on the IC50: it is the concentration at which inhibition is half-maximal. The half-life is the time needed for the level to fall by half in the phase considered. Usually bioavailability stands for the share of a dose that reaches the circulation, judged against a reference dose that is usually intravenous. The low end stands for poor availability, the high end for good availability. By clearance is commonly meant a measure of how efficiently the substance is removed, as volume per time.

As for `CCCC[C@H](NC(=O)OC(C)(C)C)C(=O)C(=O)NCc1cccs1`, the half-inhibitory concentration (IC50) against Cathepsin K [1] was determined as 3.4 µM. On to `CCCC[C@H](NC(=O)OC(C)(C)C)C(=O)C(N)=O`, for which the IC50 at Cathepsin K [1] was 5.9 µM. On the same count and under the same terms, the result for `CCCC[C@H](NC(=O)O[C@H](CCCc1ccccc1)C(C)(C)C)C(=O)C(=O)N[C@H](C)c1ccccc1` reads 0.00079 µM; that for `CCCC[C@H](NC(=O)OC(C)(C)C)C(=O)C(=O)NCC`, 18 µM; that for `CCCC[C@H](NC(=O)OCC(C)(C)C)C(=O)C(=O)N[C@H](C)c1ccccc1`, 0.034 µM. Same read-out and setting: the figure for `CCCC[C@H](NC(=O)OC(C(C)(C)C)C(C)(C)C)C(=O)C(=O)N[C@H](C)c1ccccc1` is 0.00071 µM. At Cathepsin K [1], `CCCC[C@H](NC(=O)OC(CC)CC)C(=O)C(=O)N[C@H](C)c1ccccc1` displayed a half-inhibitory concentration (IC50) of 0.076 µM. Regarding `CCCC[C@H](NC(=O)OC(C)(C)C)C(=O)C(=O)N[C@@H](C)c1ccccc1`, 4.2 µM corresponded to half-maximal inhibition against Cathepsin K [1] (IC50).

For `CCCC[C@H](NC(=O)OC(C1CCCC1)C1CCCC1)C(=O)C(=O)N[C@H](C)c1ccccc1`, half-maximal inhibition at Cathepsin K [1] (IC50) required 0.0063 µM. `CCCC[C@H](NC(=O)O[C@@H](CCCc1ccccc1)C(C)(C)C)C(=O)C(=O)N[C@H](C)c1ccccc1` registered a concentration for half-maximal inhibition (IC50) on Cathepsin K [1] of 1.4 µM. For the molecule `CCCC[C@H](NC(=O)OC(CCC)CCC)C(=O)C(=O)N[C@H](C)c1ccccc1`, half-maximal inhibition against Cathepsin K [1] (IC50) was put at 0.032 µM.

As for `CCCC[C@H](NC(=O)OC(C)(C)C)C(=O)C(=O)NC(C)(C)C`, on Cathepsin K [1], the half-inhibitory concentration (IC50) is > 100 µM.

On Cathepsin K [1], `CCCC[C@H](NC(=O)OC(C)(C)C)C(=O)C(=O)Nc1ccccc1` gave an IC50 of 6.3 µM. Regarding `CCCC[C@H](NC(=O)OC(C)(C)C)C(=O)C(=O)N[C@H](C)c1ccccc1`, the IC50 on Cathepsin K [1] turned out to be 1.2 µM. With `CCCC[C@H](NC(=O)OC(C(C)C)C(C)C)C(=O)C(=O)N[C@H](C)c1ccccc1`, the half-life in data set [2] worked out at 4.83 h. In addition, the Papp in data set [3] was 5.7 ×10⁻⁶ cm/s. This molecule also yielded an IC50 on Cathepsin K [4] of 0.02 µM. In addition, the Vd in data set [5] worked out at 1.9 L/kg. In data set [6], this molecule had a bioavailability of 3%. For the same molecule, the clearance in data set [7] was 8.7 mL/min/kg. As to `CCCC[C@H](NC(=O)OC(C)(C)C)C(=O)C(=O)N(C)[C@H](C)c1ccccc1`, the half-inhibitory concentration (IC50) on Cathepsin K [1] was > 100 µM.

`CCCC[C@H](NC(=O)OC(C)(C)C)C(=O)C(=O)NC(C)C` displayed a concentration for half-maximal inhibition (IC50) against Cathepsin K [1] of 9.1 µM. Still for that read-out and setting: the result for `CCCC[C@H](NC(=O)O[C@@H](CCc1ccccc1)C(C)(C)C)C(=O)C(=O)N[C@H](C)c1ccccc1` reads 0.912 µM; that for `CCCC[C@H](NC(=O)OC(C)(C)C)C(=O)C(=O)NCc1ccccc1`, 2.9 µM. Same read-out and setting: the result for `CCCC[C@H](NC(=O)OC(C)(C)C)C(=O)C(=O)NC` reads 21 µM.

`CCCC[C@H](NC(=O)OC(CC(C)C)CC(C)C)C(=O)C(=O)N[C@H](C)c1ccccc1` yielded an IC50 against Cathepsin K [1] of 0.069 µM. As for `CCCC[C@H](NC(=O)OC(C)C(C)(C)C)C(=O)C(=O)N[C@H](C)c1ccccc1` (some centres undefined), on Cathepsin K [1], the IC50 was found to be 0.02 µM.

As for `CCCC[C@H](NC(=O)OC(C)(C)C)C(=O)C(=O)NCCc1ccccc1`, the half-inhibitory concentration (IC50) on Cathepsin K [1] is 5 µM. The same measure, in the same setting: the figure for `CCCC[C@H](NC(=O)O[C@H](CCc1ccccc1)C(C)(C)C)C(=O)C(=O)N[C@H](C)c1ccccc1` is 0.0011 µM.
